High-throughput results from PubChem.
Shown are actives, neighbours in structure and some others; about 0.64% of the full set was active somewhere.
TNAP inh no acc: inhibitors of human TNAP without phosphate acceptor. P05186. purified TNAP, CDP-star luminescence, 30 min. inhibition, % at 20 µM. actives 0.26% (n = 200,000);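 active = tissue-nonspecific alkaline phosphatase inhibition above about 50% at 20 µM in the single-dose screen, limit read from the data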;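 also: 0% = DMSO negative control and 100% = EDTA positive control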
Target sequence (P05186 whole entry, looked up): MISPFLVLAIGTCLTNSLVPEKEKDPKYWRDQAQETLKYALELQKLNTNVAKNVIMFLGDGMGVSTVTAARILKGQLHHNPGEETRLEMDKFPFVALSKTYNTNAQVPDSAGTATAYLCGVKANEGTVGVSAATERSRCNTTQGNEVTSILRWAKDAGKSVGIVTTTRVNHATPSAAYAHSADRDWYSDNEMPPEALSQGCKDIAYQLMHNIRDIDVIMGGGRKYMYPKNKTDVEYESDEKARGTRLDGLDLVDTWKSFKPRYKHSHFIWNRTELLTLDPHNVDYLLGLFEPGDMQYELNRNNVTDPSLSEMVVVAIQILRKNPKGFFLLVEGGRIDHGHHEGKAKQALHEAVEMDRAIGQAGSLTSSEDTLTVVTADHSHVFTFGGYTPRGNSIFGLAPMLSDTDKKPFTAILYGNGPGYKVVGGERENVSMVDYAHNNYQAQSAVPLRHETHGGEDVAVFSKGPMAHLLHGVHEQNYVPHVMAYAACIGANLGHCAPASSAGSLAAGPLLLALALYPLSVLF
PMI activator: activators of human phosphomannose isomerase; P34949; activation factor at 20 µM; AID 1214; purified human PMI, coupled resazurin fluorescence, 20 min; hits give high values; 1 = vehicle control, 0 substrate-free wells; actives 0.005% (n = 190,000);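 active = activation factor of 2 or more at 20 µM, relative to plate controls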
PMI act hi M6P: increases human PMI activity with near-saturating mannose 6-phosphate; P34949; coupled PMI enzyme assay, resazurin fluorescence, 20 min; hits give high values; 1 = untreated enzyme, 0 = substrate-free blank; activation factor at 20 µM; actives 0.34% (n = 190,000);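 active = activation factor of 2 or more at 20 µM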
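Test system: human phosphomannose isomerase with PGI, G6PDH, diaphorase coupling enzymes; Amount: PMI at 15 ng/mL final; Reagent: Mannose-6-phosphate 1.0 mM (near-saturating) plus 0.22 mM NADP+; Timing: 20 min, room temperature; Technique: resorufin fluorescence at Ex 544/Em 590 nm; Dosing: 20 µM single dose.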
TNAP inh hi DEA: blocks human TNAP under high phosphate acceptor concentration; actives 0.03% (n = 200,000); inhibition, % at 20 µM; purified TNAP, CDP-star luminescence, 1 M DEA; AID 1135; P05186;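 active = over 50% inhibition of tissue-nonspecific alkaline phosphatase at 20 µM in the single-dose screen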;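 also: plate controls were DMSO wells for no effect and EDTA-quenched wells as full inhibition for full effect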
TNAP act hiacc: activators of human TNAP at high phosphate acceptor concentration | P05186 | purified TNAP, CDP-star luminescence, 1 M DEA, 30 min; hits give high values; 0 = EDTA background, 1 = DMSO-only activity | activation factor at 20 µM | 200,000 tested, under 10 active;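 active = activation factor at least 2 at 20 µM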
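Dosing: 20 µM single point. System: human TNAP. Amount: TNAP 1/800 final. Incubation: 30 min, room temperature. Read-out: TNAP activation factor scaled between EDTA and DMSO control wells. Signal: luminescence from CDP-star hydrolysis. Medium: 1 M DEA, pH 9.8, Mg2+, Zn2+. Control set: EDTA negative control, DMSO positive control.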
Numbers without * were called inactive.

Results for Cc1ccc2c(c1)/C(=C/c1ccco1)C(=O)N2 ?
TNAP inh no acc: -1; PMI activator: 1; PMI act hi M6P: 1; TNAP inh hi DEA: 2; TNAP act hiacc: 1

Results for N#CCCn1cc(/C=N/NC(=O)c2ccncc2)c(-c2ccc(F)cc2)n1 ?
TNAP inh no acc: -10; PMI activator: 0.9; PMI act hi M6P: 0.8; TNAP inh hi DEA: 0; TNAP act hiacc: 1

Results for Cc1ccc(S(=O)(=O)N/N=C\c2ccc([N+](=O)[O-])o2)cc1 ?
TNAP inh no acc: 19; PMI activator: 1.5; PMI act hi M6P: 2.1*; TNAP inh hi DEA: -2; TNAP act hiacc: 1

How did O=C(O)CC(c1ccccc1)n1cccc1 (configuration not stated) do in these assays?
TNAP inh no acc: -8; PMI activator: 1.3; PMI act hi M6P: 2*; TNAP inh hi DEA: -3; TNAP act hiacc: 1

How did COc1ccc(N2C(=O)C(CN3CCN(C)CC3)C2c2ccccc2)cc1 (configuration not stated) do in these assays?
TNAP inh no acc: -6; PMI activator: 0.9; PMI act hi M6P: 0.9; TNAP inh hi DEA: -4; TNAP act hiacc: 1

What do the screens show for `N#Cc1c(-c2ccncc2)c2c([nH]c1=S)CCCC2`?
TNAP inh no acc: 0; PMI activator: 1.1; PMI act hi M6P: 1.1; TNAP inh hi DEA: 3; TNAP act hiacc: 1

What do the screens show for `Nc1ncnc2nc(Sc3ccc(Cl)cc3)[nH]c12`?
TNAP inh no acc: 15; PMI activator: 0.9; PMI act hi M6P: 1; TNAP inh hi DEA: -4; TNAP act hiacc: 1

How did CCOC(=O)c1cccc(NC(=S)NCc2ccc(C)cc2)c1 do in these assays?
TNAP inh no acc: -22; PMI activator: 0.8; PMI act hi M6P: 0.9; TNAP inh hi DEA: -4; TNAP act hiacc: 1

Results for Cc1cccc(C)c1NC(=S)NCCc1ccc(O)c(O)c1 ?
TNAP inh no acc: 60*; PMI activator: 0.5; PMI act hi M6P: 0.8; TNAP inh hi DEA: 1; TNAP act hiacc: 1

How did COc1ccc(-c2csc(CCN3N=C(C)CC3=O)n2)cc1 do in these assays?
TNAP inh no acc: -23; PMI activator: 1.6; PMI act hi M6P: 2.1*; TNAP inh hi DEA: -6; TNAP act hiacc: 1.1

What do the screens show for `Cc1ccc(S(=O)(=O)Oc2ccc(C(c3c(C)[nH][nH]c3=O)c3c(C)[nH][nH]c3=O)cc2)cc1`?
TNAP inh no acc: -8; PMI activator: 0.9; PMI act hi M6P: 0.9; TNAP inh hi DEA: 61*; TNAP act hiacc: 0.4

How did O=C(Cc1n[nH]c(=O)[nH]c1=O)N/N=C/c1cccc(O)c1 do in these assays?
TNAP inh no acc: -16; PMI activator: 1; PMI act hi M6P: 1; TNAP inh hi DEA: 0; TNAP act hiacc: 1

What do the screens show for `O=C(N/N=C/c1ccco1)c1cc(-c2ccc(Cl)s2)[nH]n1`?
TNAP inh no acc: 54*; PMI activator: 1; PMI act hi M6P: 0.9; TNAP inh hi DEA: 15; TNAP act hiacc: 0.8

What do the screens show for `COc1cc(OC)c(S(=O)(=O)Nc2ccc(C)cn2)cc1NC(C)=O`?
TNAP inh no acc: -15; PMI activator: 0.9; PMI act hi M6P: 1; TNAP inh hi DEA: -4; TNAP act hiacc: 1

What do the screens show for `S=c1nc[nH]c2c1sc1nc(N3CCOCC3)c3c(c12)CCCC3`?
TNAP inh no acc: -12; PMI activator: 1.6; PMI act hi M6P: 2*; TNAP inh hi DEA: 0; TNAP act hiacc: 1

What do the screens show for `NC(=O)C1CCN(C(=O)CN2CCCc3ccccc32)CC1`?
TNAP inh no acc: -6; PMI activator: 1.5; PMI act hi M6P: 2*; TNAP inh hi DEA: -3; TNAP act hiacc: 1

How did COc1cc(NC(=S)N2CCN(c3ccccn3)CC2)cc(OC)c1 do in these assays?
TNAP inh no acc: -14; PMI activator: 0.9; PMI act hi M6P: 0.9; TNAP inh hi DEA: -1; TNAP act hiacc: 1

Results for CCOc1ccc(N(CCCCO)C(=S)NC(=O)c2ccc(C)c(Br)c2)cc1 ?
TNAP inh no acc: -20; PMI activator: 0.7; PMI act hi M6P: 0.8; TNAP inh hi DEA: -2; TNAP act hiacc: 1

How did Cc1nc(N2CCOCC2)nc2c1CCC2 do in these assays?
TNAP inh no acc: -4; PMI activator: 1.1; PMI act hi M6P: 1; TNAP inh hi DEA: 0; TNAP act hiacc: 1

What do the screens show for `Cc1cc(=O)oc2n[nH]c(-c3ccccc3)c12`?
TNAP inh no acc: 92*; PMI activator: 1; PMI act hi M6P: 1.1; TNAP inh hi DEA: 1; TNAP act hiacc: 1

Results for Cc1cc(C)nc(N/N=C2/CCCC/C2=C\c2ccccc2)n1 ?
TNAP inh no acc: -7; PMI activator: 0.8; PMI act hi M6P: 0.8; TNAP inh hi DEA: -3; TNAP act hiacc: 1

How did CC(C)c1ccc(S(=O)(=O)c2ccc(NN)cc2)cc1 do in these assays?
TNAP inh no acc: -11; PMI activator: 1.6; PMI act hi M6P: 2.2*; TNAP inh hi DEA: -4; TNAP act hiacc: 1

What do the screens show for `O=C(NNc1ccc(O)cc1)c1ccc(Br)cc1`?
TNAP inh no acc: 44; PMI activator: 1.5; PMI act hi M6P: 2.2*; TNAP inh hi DEA: 2; TNAP act hiacc: 1

What do the screens show for `C/C(=N\NC(=O)CC#N)C1COc2ccccc2O1` (configuration not stated)?
TNAP inh no acc: -8; PMI activator: 1; PMI act hi M6P: 1; TNAP inh hi DEA: -1; TNAP act hiacc: 1

Results for Cc1ccc(S(=O)(=O)Nc2ccc3c(c2)nc2n3CCN(Cc3ccccc3)C2)cc1 ?
TNAP inh no acc: -5; PMI activator: 1.5; PMI act hi M6P: 2.2*; TNAP inh hi DEA: 0; TNAP act hiacc: 1

How did Cc1nnc(NC(=O)Cn2nc(C)c3ccccc3c2=O)s1 do in these assays?
TNAP inh no acc: -8; TNAP inh hi DEA: -3; TNAP act hiacc: 1

What do the screens show for `COc1ccccc1NC(=O)Cn1nnc(C(=O)NCCc2ccccc2)c1N`?
TNAP inh no acc: 0; PMI activator: 0.9; PMI act hi M6P: 0.9; TNAP inh hi DEA: 3; TNAP act hiacc: 1

Results for COc1cc(/C=N/Nc2cccc(C)c2)ccc1OC(=O)c1cccs1 ?
TNAP inh no acc: 3; PMI activator: 1.4; PMI act hi M6P: 2.1*; TNAP inh hi DEA: 0; TNAP act hiacc: 1

Results for CC(C)Cn1c(-c2ccccc2F)n[nH]c1=S ?
TNAP inh no acc: 52*; PMI activator: 1; PMI act hi M6P: 1.2; TNAP inh hi DEA: -10; TNAP act hiacc: 1.1

What do the screens show for `Oc1ccc(Cl)cc1C1=NNC(c2ccc(Cl)cc2)C1` (configuration not stated)?
TNAP inh no acc: -1; PMI activator: 1.2; PMI act hi M6P: 1.1; TNAP inh hi DEA: 5; TNAP act hiacc: 0.9

How did CCN(CC)C(=O)CSc1nnc(COc2ccccc2)n1N do in these assays?
TNAP inh no acc: -1; PMI activator: 1; PMI act hi M6P: 1; TNAP inh hi DEA: 1; TNAP act hiacc: 1

Results for Cc1nn(C(=O)c2ccccc2)c2c1C(=O)CC(C)(C)C2 ?
TNAP inh no acc: 56*; PMI activator: 1; PMI act hi M6P: 1; TNAP inh hi DEA: 1; TNAP act hiacc: 1
